Laboratory results published in ChEMBL document CHEMBL1687778, “Genetic determinants involved in the susceptibility of Pseudomonas aeruginosa to beta-lactam antibiotics” (2010).
Values after ≈ are worked out from the molar mass of the structure shown.

Tests used:
[1] = system: Pseudomonas aeruginosa PA14; assay: Activity of wild type Pseudomonas aeruginosa PA14 Beta-lactamase assessed as nitrocefin hydrolysis per mg of protein by spectrophotometry
In short: (§1)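 Cells grown to OD600 1.0, pelleted and resuspended in 0.1 M KH2PO4-Na2HPO4 pH 7.0. Crude extract made by two freeze-thaw cycles plus sonication on ice. β-Lactamase read as absorbance change at 485 nm with 50 µM nitrocefin in the same pH 7.0 phosphate buffer. Extract protein measured by BCA against a bovine serum albumin standard.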

[2] = system: Pseudomonas aeruginosa PA14; assay: Activity of Beta-lactamase in Pseudomonas aeruginosa PA14 PA3047 harboring complemented dacB mutant gene assessed as nitrocefin hydrolysis per mg of protein by spectrophotometry; in short: as §1
[3] = system: Pseudomonas aeruginosa PA14; assay: Activity of Beta-lactamase in Pseudomonas aeruginosa PA14 PA4020 harboring mpl mutant gene assessed as nitrocefin hydrolysis per mg of protein by spectrophotometry; in short: as §1
[4] = system: Pseudomonas aeruginosa PAO1; assay: Activity of Beta-lactamase in Pseudomonas aeruginosa PAO1 PA4020 harboring mpl mutant gene assessed as nitrocefin hydrolysis per mg of protein by spectrophotometry; in short: as §1
[5] = system: Pseudomonas aeruginosa PA14; assay: Activity of Beta-lactamase in Pseudomonas aeruginosa PA14 PA4020 harboring complemented mpl mutant gene assessed as nitrocefin hydrolysis per mg of protein by spectrophotometry; in short: as §1
[6] = system: Pseudomonas aeruginosa; assay: Antimicrobial activity against Pseudomonas aeruginosa PA14 PA5001 harboring mutation in putative glycosyl-transferase by broth microdilution method relative to wild type
[7] = system: Pseudomonas aeruginosa; assay: Antimicrobial activity against Pseudomonas aeruginosa harboring algU mutant gene by Etest method; assay type: functional
In short: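 Etest MIC. Overnight LB cultures at 37°C were diluted in sterile 0.85% NaCl to about 1 × 10^7 CFU/ml. 100 µl was spread on Mueller-Hinton agar, one strip was placed per plate, and plates were incubated at 37°C for 18 h. Equal cell numbers were seeded per plate, and results were verified in triplicate. PA14 wild type was included in each set as a susceptibility control.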

[8] = system: Pseudomonas aeruginosa; assay: Antimicrobial activity against Pseudomonas aeruginosa harboring pBBR1MCS-3 expressing algU mutant gene by Etest method; assay type: functional
In short: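 Etest MIC run in triplicate on a plasmid-carrying strain. The Mueller-Hinton agar contained tetracycline at 20 µg/ml for plasmid maintenance. The inoculum was about 1 × 10^7 CFU/ml in 0.85% NaCl, from an overnight LB culture grown at 37°C; 100 µl was spread per plate. One strip was placed per plate, with incubation at 37°C for 18 h.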

| Structure (SMILES) | Activity [1] | Activity [2] | Activity [3] | Activity [4] | Activity [5] | fold change (FC) [6] | MIC [7] | MIC [8] |
| --- | --- | --- | --- | --- | --- | --- | --- | --- |
| CC(C)(O/N=C(\C(=O)N[C@@H]1C(=O)N2C(C(=O)[O-])=C(C[n+]3ccccc3)CS[C@H]12)c1csc(N)n1)C(=O)O [CEFTAZIDIME] | 4.9 nmol/min | 3.8 nmol/min | 96 nmol/min | 168 nmol/min | 7.3 nmol/min | 3 |  |  |
| C[C@@H](O)[C@H]1C(=O)N2C(C(=O)O)=C(SCCNC=N)C[C@H]12 [IMIPENEM ANHYDROUS] |  |  |  |  |  |  | 0.38 µg/mL (≈ 1.27 µM) | 0.38 µg/mL (≈ 1.27 µM) |
